# Measurements taken from paper PMC10559049 (Heliyon, 2023).
# Columns and labels:
# [1] = test system: LPS-treated BV2 microglial cells; details: 15 μmol; cited from earlier work
# [2] = named as a side effect restricting use; cited from earlier work
# [3] = named as a side effect restricting use; cited from earlier work; remark: listed apart in the source
# sEH [4] = target: T1, sEH (Homo sapiens, UniProt P34913); experiment: biochemical
# T1 sequence (P34913 1-555): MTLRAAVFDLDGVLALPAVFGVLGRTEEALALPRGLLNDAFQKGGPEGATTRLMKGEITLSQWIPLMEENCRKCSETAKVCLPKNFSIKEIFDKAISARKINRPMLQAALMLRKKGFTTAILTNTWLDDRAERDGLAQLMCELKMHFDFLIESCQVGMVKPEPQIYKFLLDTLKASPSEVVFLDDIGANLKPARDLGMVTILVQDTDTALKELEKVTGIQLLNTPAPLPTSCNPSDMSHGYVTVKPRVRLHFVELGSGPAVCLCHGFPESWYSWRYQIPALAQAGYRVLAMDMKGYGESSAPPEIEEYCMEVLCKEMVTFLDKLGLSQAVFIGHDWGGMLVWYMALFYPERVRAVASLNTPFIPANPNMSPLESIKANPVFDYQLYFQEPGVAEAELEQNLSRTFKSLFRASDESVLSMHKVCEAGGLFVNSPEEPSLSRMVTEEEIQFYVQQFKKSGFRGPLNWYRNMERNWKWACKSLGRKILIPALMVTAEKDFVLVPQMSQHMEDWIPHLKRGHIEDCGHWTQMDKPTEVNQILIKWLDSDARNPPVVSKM
# sEH [5] = target: T1, sEH; experiment: Enzyme kinetics analysis; type: biochemical
# How it was run: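 Recombinant human sEH (250 ng/mL) in 25 mM Tris–HCl, pH 7.0, with 0.1 mg/mL BSA, mixed with inhibitor in methanol, then PHOME substrate added at several concentrations. Product fluorescence was read at ex 330/em 465 nm. Initial velocities at each fixed inhibitor concentration were plotted double-reciprocally (Lineweaver–Burk) to assign inhibition mode and derive Ki. Triplicates in three independent experiments, mean ± SEM.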
# sEH [6] = details: derived from the leaves of Capsicum chinense; cited from earlier work
molecule,measurement,setting,value
"O=C(C=Cc1cc(O)c2c(c1)C(C(=O)NCCc1ccc(O)cc1)C(c1ccc(O)c(O)c1)O2)NCCc1ccc(O)cc1 (stereo not shown) [3,3′-demethyl-grossamide]",anti-neuroinflammatory activities via TNF-α suppression,[1],exerted anti-neuroinflammatory activities
"O=C(O)CCCCCCCCCCCNC(=O)NC12CC3CC(CC(C3)C1)C2 [AUDA, 12-(3-adamantane-1-yl-ureido)-dodecanoic acid]",metabolic stability,[2],metabolic instability
same,water solubility,[3],limited water solubility
"COc1cc([C@@H]2Oc3c(OC)cc(/C=C/C(=O)NCCc4ccc(O)cc4)cc3[C@H]2C(=O)NCCc2ccc(O)cc2)ccc1O [Compound 5, grossamide]",IC50,sEH [4],3300 ± 300 nM
same,Ki,sEH [5],1500 nM
same,Inhibition type,sEH [5]; Lineweaver-Burk plots,Competitive
O=C(/C=C/c1ccc(O)cc1)NCCc1ccc(O)cc1 [N-trans-Coumaroyltyramine],mode of inhibition against sEH,sEH [6],competitive inhibition
COc1cc(/C=C/C(=O)NCCc2ccc(O)cc2)ccc1O [N-trans-feruloyltyramine],mode of inhibition against sEH,sEH [6],competitive inhibition
COc1cc(/C=C(C(=O)NCCc2ccc(O)cc2)\C(=C/c2ccc(O)c(OC)c2)C(=O)NCCc2ccc(O)cc2)ccc1O [cannabisin G],anti-neuroinflammatory activities via TNF-α suppression,[1],exerted anti-neuroinflammatory activities
coumaroyl-amino butanol glucopyranoside,anti-neuroinflammatory activities via TNF-α suppression,[1],exerted anti-neuroinflammatory activities
